From ChEMBL document CHEMBL1136377, “2,4-disubstituted pyrimidines: a novel class of KDR kinase inhibitors” (Bioorg Med Chem Lett, 2003)

How the values were obtained:
[1] = target: T1, Vascular endothelial growth factor receptor 2 (Homo sapiens, UniProt P35968); test: Biochemical inhibition of phosphorylation of a poly-Glu/Tyr (4:1) peptide substrate by isolated vascular endothelial growth factor receptor 2 (cloned and expressed as a GST-fusion protein).
[2] = target: VEGF-receptor 2 and Fibroblast growth factor receptor 1 (Homo sapiens) (UniProt P35968+P11362); test: Selectivity for VEGF-receptor 2 (KDR) over FGF-receptor 1; assay type: protein assay
VEGF-receptor 2 and Fibroblast growth factor receptor 1 (Homo sapiens), sequence (P11362 whole entry, looked up): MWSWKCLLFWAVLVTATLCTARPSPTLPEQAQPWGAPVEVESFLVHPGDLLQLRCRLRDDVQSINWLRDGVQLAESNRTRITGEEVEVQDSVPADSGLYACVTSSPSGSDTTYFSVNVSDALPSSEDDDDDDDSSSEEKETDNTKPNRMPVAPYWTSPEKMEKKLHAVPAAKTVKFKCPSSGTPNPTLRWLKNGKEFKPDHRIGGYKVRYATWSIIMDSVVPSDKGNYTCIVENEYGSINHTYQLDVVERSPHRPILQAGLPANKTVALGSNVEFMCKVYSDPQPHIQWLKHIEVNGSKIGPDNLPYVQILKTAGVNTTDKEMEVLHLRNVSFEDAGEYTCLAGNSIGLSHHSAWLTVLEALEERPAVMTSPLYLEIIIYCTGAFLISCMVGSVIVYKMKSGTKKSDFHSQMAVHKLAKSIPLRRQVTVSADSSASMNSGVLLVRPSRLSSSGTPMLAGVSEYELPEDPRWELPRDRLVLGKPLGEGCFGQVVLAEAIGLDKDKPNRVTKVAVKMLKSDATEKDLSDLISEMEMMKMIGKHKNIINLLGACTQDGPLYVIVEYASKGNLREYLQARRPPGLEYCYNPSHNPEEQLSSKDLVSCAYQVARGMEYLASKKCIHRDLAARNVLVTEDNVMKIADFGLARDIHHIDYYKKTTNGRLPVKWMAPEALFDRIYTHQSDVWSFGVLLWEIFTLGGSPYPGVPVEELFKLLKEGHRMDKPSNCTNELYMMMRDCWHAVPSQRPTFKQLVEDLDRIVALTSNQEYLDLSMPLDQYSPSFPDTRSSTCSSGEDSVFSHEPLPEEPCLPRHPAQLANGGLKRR
VEGF-receptor 2 and Fibroblast growth factor receptor 1 (Homo sapiens), sequence (P35968 whole entry, looked up): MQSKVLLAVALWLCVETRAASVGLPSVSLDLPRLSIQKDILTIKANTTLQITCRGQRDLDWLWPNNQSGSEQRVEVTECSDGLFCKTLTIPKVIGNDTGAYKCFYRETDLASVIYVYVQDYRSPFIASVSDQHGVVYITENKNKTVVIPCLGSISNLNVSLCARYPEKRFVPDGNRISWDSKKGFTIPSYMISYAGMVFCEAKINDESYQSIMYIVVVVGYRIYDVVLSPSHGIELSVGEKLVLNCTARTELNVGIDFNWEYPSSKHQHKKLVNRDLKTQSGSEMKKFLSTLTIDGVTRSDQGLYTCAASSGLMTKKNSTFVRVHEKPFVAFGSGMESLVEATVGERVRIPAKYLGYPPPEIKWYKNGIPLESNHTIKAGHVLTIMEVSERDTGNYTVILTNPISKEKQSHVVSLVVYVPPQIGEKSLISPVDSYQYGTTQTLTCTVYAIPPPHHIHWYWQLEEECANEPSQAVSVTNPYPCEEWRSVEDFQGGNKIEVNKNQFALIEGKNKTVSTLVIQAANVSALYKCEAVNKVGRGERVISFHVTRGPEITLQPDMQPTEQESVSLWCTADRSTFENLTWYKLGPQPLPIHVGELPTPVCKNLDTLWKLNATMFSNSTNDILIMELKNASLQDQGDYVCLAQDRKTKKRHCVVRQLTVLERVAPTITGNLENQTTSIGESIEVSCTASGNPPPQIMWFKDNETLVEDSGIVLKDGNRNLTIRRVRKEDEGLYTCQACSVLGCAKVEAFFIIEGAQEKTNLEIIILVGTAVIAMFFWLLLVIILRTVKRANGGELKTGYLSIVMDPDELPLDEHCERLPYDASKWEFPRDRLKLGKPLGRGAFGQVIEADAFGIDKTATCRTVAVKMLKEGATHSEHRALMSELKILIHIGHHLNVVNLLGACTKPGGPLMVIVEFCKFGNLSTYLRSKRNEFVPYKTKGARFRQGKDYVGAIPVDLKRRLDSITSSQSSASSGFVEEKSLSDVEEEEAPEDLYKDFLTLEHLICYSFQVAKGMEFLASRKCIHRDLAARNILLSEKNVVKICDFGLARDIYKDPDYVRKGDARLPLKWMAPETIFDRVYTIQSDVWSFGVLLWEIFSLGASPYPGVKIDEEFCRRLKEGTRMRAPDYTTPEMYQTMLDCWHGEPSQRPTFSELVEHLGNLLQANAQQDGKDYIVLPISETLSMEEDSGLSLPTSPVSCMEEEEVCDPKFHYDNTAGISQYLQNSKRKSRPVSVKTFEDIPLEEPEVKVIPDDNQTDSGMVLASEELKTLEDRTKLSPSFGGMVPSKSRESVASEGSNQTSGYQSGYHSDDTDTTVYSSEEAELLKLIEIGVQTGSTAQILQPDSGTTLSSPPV

[3] = target: T2, Vascular endothelial growth factor receptor (Homo sapiens, UniProt P17948+P35916+P35968); test: Inhibition of VEGF-stimulated mitogenesis in human umbilical vein endothelial cells at 500 nM; assay type: functional, cell-based; settings: Endothelial cell
[4] = target: Vascular endothelial growth factor receptor 1 and 2 (Flt-1 and KDR) (Homo sapiens) (UniProt P17948+P35968); test: Selectivity for VEGF-receptor 2 (KDR) over VEGF-receptor 1 (FLT-1); assay type: protein assay
Vascular endothelial growth factor receptor 1 and 2 (Flt-1 and KDR) (Homo sapiens), sequence (P17948 whole entry, looked up): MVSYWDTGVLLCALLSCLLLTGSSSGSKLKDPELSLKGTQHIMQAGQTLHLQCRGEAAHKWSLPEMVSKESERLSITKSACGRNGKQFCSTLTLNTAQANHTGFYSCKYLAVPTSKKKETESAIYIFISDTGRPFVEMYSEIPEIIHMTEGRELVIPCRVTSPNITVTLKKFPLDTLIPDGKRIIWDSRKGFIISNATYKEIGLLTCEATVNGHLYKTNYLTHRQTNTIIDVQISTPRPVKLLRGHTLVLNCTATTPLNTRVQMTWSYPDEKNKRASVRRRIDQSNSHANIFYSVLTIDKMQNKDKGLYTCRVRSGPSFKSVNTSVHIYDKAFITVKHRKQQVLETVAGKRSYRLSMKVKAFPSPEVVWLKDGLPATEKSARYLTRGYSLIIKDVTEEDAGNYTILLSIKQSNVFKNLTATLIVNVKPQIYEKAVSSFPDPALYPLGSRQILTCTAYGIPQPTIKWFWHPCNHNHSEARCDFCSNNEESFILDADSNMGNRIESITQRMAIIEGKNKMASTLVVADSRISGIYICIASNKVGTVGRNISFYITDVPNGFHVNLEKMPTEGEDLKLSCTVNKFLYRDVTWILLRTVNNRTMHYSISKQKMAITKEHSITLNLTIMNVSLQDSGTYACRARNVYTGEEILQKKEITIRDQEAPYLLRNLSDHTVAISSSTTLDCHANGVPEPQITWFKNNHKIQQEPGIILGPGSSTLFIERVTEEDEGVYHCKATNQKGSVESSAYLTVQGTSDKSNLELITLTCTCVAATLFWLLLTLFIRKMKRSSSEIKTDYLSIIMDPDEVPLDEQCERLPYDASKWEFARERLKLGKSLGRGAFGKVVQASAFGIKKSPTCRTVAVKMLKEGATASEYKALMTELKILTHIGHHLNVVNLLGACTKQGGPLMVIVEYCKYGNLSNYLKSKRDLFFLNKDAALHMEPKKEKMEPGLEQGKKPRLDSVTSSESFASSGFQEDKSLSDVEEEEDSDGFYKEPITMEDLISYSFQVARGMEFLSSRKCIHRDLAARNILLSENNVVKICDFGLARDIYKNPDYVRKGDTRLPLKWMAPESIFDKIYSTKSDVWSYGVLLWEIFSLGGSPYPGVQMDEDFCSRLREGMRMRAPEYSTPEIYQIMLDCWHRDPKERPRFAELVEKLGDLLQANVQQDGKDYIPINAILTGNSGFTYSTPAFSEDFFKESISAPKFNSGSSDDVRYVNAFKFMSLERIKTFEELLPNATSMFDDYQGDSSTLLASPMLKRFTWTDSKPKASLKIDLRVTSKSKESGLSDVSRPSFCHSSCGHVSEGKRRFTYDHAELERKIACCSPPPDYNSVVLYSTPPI
Vascular endothelial growth factor receptor 1 and 2 (Flt-1 and KDR) (Homo sapiens), sequence (P35968 whole entry, looked up): as the sequence (P35968 whole entry, looked up) above

[5] = target: Vascular endothelial growth factor receptor 2 and 3 (KDR and Flt-4) (Homo sapiens) (UniProt P35916+P35968); test: Selectivity for VEGF-receptor 2 (KDR) over VEGF-receptor 3 (FLT-4); assay type: protein assay
Vascular endothelial growth factor receptor 2 and 3 (KDR and Flt-4) (Homo sapiens), sequence (P35916 whole entry, looked up): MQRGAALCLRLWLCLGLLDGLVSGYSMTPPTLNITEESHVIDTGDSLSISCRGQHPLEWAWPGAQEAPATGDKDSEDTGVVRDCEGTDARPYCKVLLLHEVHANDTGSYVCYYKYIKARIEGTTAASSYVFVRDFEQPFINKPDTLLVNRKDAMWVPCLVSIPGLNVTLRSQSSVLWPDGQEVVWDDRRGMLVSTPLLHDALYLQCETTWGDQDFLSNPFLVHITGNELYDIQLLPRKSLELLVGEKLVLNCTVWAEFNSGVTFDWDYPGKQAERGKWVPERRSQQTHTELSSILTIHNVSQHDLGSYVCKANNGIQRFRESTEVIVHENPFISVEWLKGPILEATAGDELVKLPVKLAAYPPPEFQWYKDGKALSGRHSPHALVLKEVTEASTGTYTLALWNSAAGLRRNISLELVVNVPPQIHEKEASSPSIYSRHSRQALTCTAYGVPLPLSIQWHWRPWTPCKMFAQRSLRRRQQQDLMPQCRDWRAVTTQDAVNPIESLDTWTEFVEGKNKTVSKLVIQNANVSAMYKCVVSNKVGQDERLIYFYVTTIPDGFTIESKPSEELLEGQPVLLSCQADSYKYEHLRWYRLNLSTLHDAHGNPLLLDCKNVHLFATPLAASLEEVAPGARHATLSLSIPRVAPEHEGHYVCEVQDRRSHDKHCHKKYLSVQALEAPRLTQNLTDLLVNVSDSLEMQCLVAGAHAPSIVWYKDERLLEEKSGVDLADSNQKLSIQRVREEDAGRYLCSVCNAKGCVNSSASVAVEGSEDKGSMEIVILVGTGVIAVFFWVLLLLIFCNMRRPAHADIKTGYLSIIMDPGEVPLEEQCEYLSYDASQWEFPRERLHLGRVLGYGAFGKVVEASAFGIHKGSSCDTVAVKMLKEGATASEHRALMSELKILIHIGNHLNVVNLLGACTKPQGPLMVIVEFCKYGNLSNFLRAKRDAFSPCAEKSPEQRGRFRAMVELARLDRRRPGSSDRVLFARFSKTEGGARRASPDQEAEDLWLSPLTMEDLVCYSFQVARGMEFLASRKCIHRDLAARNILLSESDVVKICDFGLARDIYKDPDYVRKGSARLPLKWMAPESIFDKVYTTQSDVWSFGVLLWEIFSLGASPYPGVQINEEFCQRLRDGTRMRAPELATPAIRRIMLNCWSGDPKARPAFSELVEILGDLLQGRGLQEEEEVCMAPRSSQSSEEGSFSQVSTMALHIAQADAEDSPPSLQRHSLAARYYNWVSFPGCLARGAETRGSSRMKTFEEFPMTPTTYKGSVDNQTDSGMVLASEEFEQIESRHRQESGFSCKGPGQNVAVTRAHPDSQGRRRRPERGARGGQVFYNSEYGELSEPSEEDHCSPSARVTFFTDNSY
Vascular endothelial growth factor receptor 2 and 3 (KDR and Flt-4) (Homo sapiens), sequence (P35968 whole entry, looked up): as the sequence (P35968 whole entry, looked up) above

[6] = target: VEGF-receptor 2 and tyrosine-protein kinase SRC (Homo sapiens) (UniProt P12931+P35968); test: Selectivity for VEGF-receptor (KDR) over c-SRC; assay type: protein assay
[7] = target: T2, Vascular endothelial growth factor receptor; test: Inhibition of VEGFstimulated mitogenesis in human umbilical vein endothelial cells; assay type: functional, cell-based; settings: endothelial cell
[8] = target: T2, Vascular endothelial growth factor receptor; test: Inhibition of VEGFstimulated mitogenesis in human umbilical vein endothelial cells.; assay type: functional, cell-based; settings: endothelial cell
[9] = target: VEGF-receptor 2 and PDGF-receptor beta (KDR and PDGFR beta) (Homo sapiens) (UniProt P09619+P35968); test: Selectivity for VEGF-receptor 2 (KDR) over PDGF-receptor beta; assay type: protein assay
[10] = target: VEGF-receptor 2 and Fibroblast growth factor receptor 2 (Homo sapiens) (UniProt P35968+P21802); test: Selectivity for VEGF-receptor 2 (KDR) over FGF-receptor 2; assay type: protein assay
[11] = target: T1, Vascular endothelial growth factor receptor 2; test: Biochemical inhibition of phosphorylation of a poly-Glu/Tyr (4:1) peptide substrate by isolated vascular endothelial growth factor receptor 2 (cloned and expressed as a GST-fusion protein)
[12] = Half life period was determined; assay type: ADME, organism-based, Canis lupus familiaris; settings: dog, in vivo
[13] = Plasma clearance was determined; assay type: ADME, organism-based, Canis lupus familiaris; settings: dog
[14] = Partition coefficient (logP); assay type: physicochemical; settings: octanol/water
Outline: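 Partition coefficient measured by HPLC analysis of an octanol/phosphate buffer (pH 7.4) system.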

[15] = Volume distribution constant was determined; assay type: ADME, organism-based, Canis lupus familiaris; settings: dog, in vivo; read-out: Vdss

T1 sequence (P35968 whole entry, the tested form may be a part): as the sequence (P35968 whole entry, looked up) above

**Q.** With c1ccc(-c2nccn2-c2ccnc(Nc3ccccn3)n2)cc1 as the molecule, how does the IC50 [1] read?
**A.** The IC50 was 6830 nM.

**Q.** For c1ccc(Nc2nccc(-n3ccnc3-c3ccccc3)n2)cc1, which IC50 [1] is on record?
**A.** The IC50 was 105 nM.

**Q.** What about the Selectivity [2] of the same molecule?
**A.** Its Selectivity is 295.

**Q.** And the inhibition [3]?
**A.** Its inhibition is 8%.

**Q.** And the Selectivity [4]?
**A.** Its Selectivity is 13.

**Q.** What about the Selectivity [5] of the same molecule?
**A.** The Selectivity was 5.

**Q.** And the Selectivity [6]?
**A.** Its Selectivity is 11.

**Q.** With Clc1cc(Cl)cc(Nc2nccc(-n3ccnc3-c3ccccc3)n2)c1 as the molecule, how does the IC50 [1] read?
**A.** Its IC50 is 26 nM.

**Q.** For c1ccc(-c2nccn2-c2ccnc(Nc3ccncc3)n2)cc1, which IC50 [1] is on record?
**A.** The IC50 was 273 nM.

**Q.** For Cc1ccccc1Nc1nccc(-n2ccnc2-c2ccccc2)n1, which IC50 [1] is on record?
**A.** The IC50 was 3080 nM.

**Q.** For COc1cccc(Nc2nccc(-n3ccnc3-c3ccccc3)n2)c1, which IC50 [7] is on record?
**A.** The IC50 was 88 nM.

**Q.** What about the IC50 [1] of the same molecule?
**A.** Its IC50 is 20 nM.

**Q.** Which results are given for COc1cc(Nc2nccc(-n3ccnc3-c3ccccc3)n2)cc(OC)c1?
**A.** IC50 [7]: 22 nM; IC50 [1]: 5 nM

**Q.** For COc1ccc(Nc2nccc(-n3ccnc3-c3ccccc3)n2)cc1, which IC50 [1] is on record?
**A.** Its IC50 is 392 nM.

**Q.** Which results are given for FC(F)(F)c1cccc(Nc2nccc(-n3ccnc3-c3ccccc3)n2)c1?
**A.** IC50 [7]: 303 nM; IC50 [1]: 10 nM

**Q.** Which results are given for Cc1cccc(Nc2nccc(-n3ccnc3-c3ccccc3)n2)c1?
**A.** IC50 [1]: 18 nM; IC50 [8]: 151 nM; Selectivity [9]: 22; Selectivity [2]: 1020; Selectivity [10]: 686; Selectivity [4]: 103; Selectivity [5]: 13; Selectivity [6]: 11

**Q.** Which results are given for Cc1cc(Nc2nccc(-n3ccnc3-c3ccccc3)n2)cc(C(F)(F)F)c1?
**A.** IC50 [7]: 26 nM; IC50 [1]: 5 nM

**Q.** For FC(F)(F)c1cc(Nc2nccc(-n3ccnc3-c3ccccc3)n2)cc(C(F)(F)F)c1, which IC50 [1] is on record?
**A.** The IC50 was 77 nM.

**Q.** For Cc1cc(C)cc(Nc2cc(-n3ccnc3-c3ccccc3)ncn2)c1, which IC50 [1] is on record?
**A.** The IC50 was 1810 nM.

**Q.** Which IC50 [7] does the source give for CC(=O)N1CCN(Cc2cc(C)cc(Nc3nccc(-n4ccnc4-c4ccccc4)n3)c2)CC1 here?
**A.** Its IC50 is 396 nM.

**Q.** And the IC50 [1]?
**A.** Its IC50 is 32 nM.

**Q.** For Cc1ccc(Nc2nccc(-n3ccnc3-c3ccccc3)n2)cc1, which IC50 [1] is on record?
**A.** Its IC50 is 279 nM.

**Q.** Which IC50 [1] does the source give for Clc1cccc(Nc2nccc(-n3ccnc3-c3ccccc3)n2)c1 here?
**A.** The IC50 was 25 nM.

**Q.** With COc1ccccc1Nc1nccc(-n2ccnc2-c2ccccc2)n1 as the molecule, how does the IC50 [1] read?
**A.** The IC50 was 289 nM.

**Q.** Which IC50 [7] does the source give for Cc1cc(CO)cc(Nc2nccc(-n3ccnc3-c3ccccc3)n2)c1 here?
**A.** The IC50 was 23 nM.

**Q.** And the IC50 [11]?
**A.** Its IC50 is 9 nM.

**Q.** Which IC50 [1] does the source give for c1ccc(-c2nccn2-c2ccnc(Nc3cccnc3)n2)cc1 here?
**A.** The IC50 was 340 nM.

**Q.** Which IC50 [1] does the source give for [O-][n+]1cccc(Nc2nccc(-n3ccnc3-c3ccccc3)n2)c1 here?
**A.** Its IC50 is 3570 nM.

**Q.** What does the source list for Cc1cc(C)cc(Nc2nccc(-n3ccnc3-c3ccccc3)n2)c1?
**A.** half-life [12]: 42.6 min; IC50 [1]: 6 nM; IC50 [8]: 19 nM; Selectivity [9]: 6; Selectivity [2]: 606; Selectivity [10]: 261; Selectivity [4]: 30; clearance [13]: 30.1 mL/min/kg; logP [14]: 3.74; Selectivity [5]: 5; Vd [15]: 1.11 L/kg; Selectivity [6]: 10

**Q.** For Cc1cc(C)cc(Nc2nccc(-n3cc(C)nc3-c3ccccc3)n2)c1, which IC50 [1] is on record?
**A.** Its IC50 is 450 nM.

**Q.** For COc1cc(Nc2nccc(-n3ccnc3-c3ccccc3)n2)cc(C(F)(F)F)c1, which IC50 [1] is on record?
**A.** The IC50 was 19000 nM.

**Q.** Which IC50 [1] does the source give for Cc1cc(C)cc(Nc2cc(-n3ccnc3-c3ccccc3)ccn2)c1 here?
**A.** Its IC50 is 892 nM.
